Reference: publication PMC10527666 (Molecular imaging and biology, 2023)

Columns and labels:
[1] = target: T1, α-synuclein fibrils (Homo sapiens, UniProt P37840); assay: Compound screening, 1-point inhibition of [^3H]BF2846 binding; settings: read-out: % Inhibition [^3H]BF-2846
Procedure, shortened: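 Human α-synuclein (C-terminal intein fusion, expressed in E. coli BL21(DE3), purified, quantified by A280) was fibrillised. Fibrils at 100 nM were incubated with 100 nM test compound and 3 nM [³H]BF2846 in 50 mM Tris-HCl pH 7.4, 1 h at 37 °C, with nonspecific binding defined by 0.5 μM BF2846. Samples were GF/C-filtered and scintillation-counted, in triplicate. Bound radioligand was expressed as % of total binding and tested by one-way ANOVA.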

[2] = target: T1, α-synuclein fibrils; assay: Competition binding assay against [^3H]BF2846
Procedure, shortened: (§1)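 Fibrils (α-synuclein 50 nM; Aβ42 100 nM) incubated with 3 nM [³H]BF2846 and varying concentrations of test compound in 50 mM Tris-HCl pH 7.4, 1 h at 37 °C. Nonspecific binding was defined with 0.5 μM unlabeled BF2846, and fibril-free filter blanks were run. Samples were GF/C-filtered, washed with 10 mM Tris/150 mM NaCl and scintillation-counted after 12 h, in triplicate. Ki was obtained by nonlinear regression using radioligand Kd.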

[3] = target: Aβ42 fibrils (Homo sapiens, UniProt P05067); assay: Competition binding assay against [^3H]BF2846
Procedure, shortened: as §1

Aβ42 fibrils, sequence (P05067 672-713 limits assumed): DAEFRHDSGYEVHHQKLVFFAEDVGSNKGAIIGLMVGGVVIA

inhibition at 0.1 µM [1] [%] | Ki [2] [nM] | Ki [3] [nM] | Structure (SMILES)
80 | 11 | 36.1 | COc1ccc(C(=O)Nc2cc(-c3ccc(Br)cc3)no2)cc1 [Compound 15, N-(3-(4-bromophenyl)isoxazol-5-yl)-4-methoxybenzamide]
– | 3.6 | – | COc1ccc(C(=O)Nc2cc(-c3ccc(I)cc3)no2)cc1 [Compound 21, N-(3-(4-iodophenyl)isoxazol-5-yl)-4-methoxybenzamide]
